Source: ChEMBL document CHEMBL3098105, “7,7'-Diazaindirubin--a small molecule inhibitor of casein kinase 2 in vitro and in cells” (Bioorg Med Chem, 2014)

Legend:
[1] = target: Tyrosine-protein kinase ABL1 (Homo sapiens) (UniProt P00519); experiment: Inhibition of human Abl assessed as residual activity at 1 uM relative to control
MCF7 [2] = experiment: Cell cycle arrest in human MCF7 cells assessed as accumulation at G1 phase at 0.25 uM after 24 hrs using propidium iodide staining by FACS analysis (reference value: 57.74%); format: functional
[3] = target: Serine/threonine-protein kinase DCLK2 (Homo sapiens) (UniProt Q8N568); experiment: Inhibition of human DCAMKL2 assessed as residual activity at 1 uM relative to control
MCF7 [4] = experiment: Cell cycle arrest in human MCF7 cells assessed as accumulation at G1 phase at 0.5 uM after 24 hrs using propidium iodide staining by FACS analysis (reference value: 57.74%); format: functional
[5] = target: Serine/threonine-protein kinase Nek7 (Homo sapiens) (UniProt Q8TDX7); experiment: Inhibition of human NEK7 assessed as residual activity at 1 uM relative to control
Sequence of Serine/threonine-protein kinase Nek7 (Homo sapiens) (Q8TDX7 whole entry, looked up): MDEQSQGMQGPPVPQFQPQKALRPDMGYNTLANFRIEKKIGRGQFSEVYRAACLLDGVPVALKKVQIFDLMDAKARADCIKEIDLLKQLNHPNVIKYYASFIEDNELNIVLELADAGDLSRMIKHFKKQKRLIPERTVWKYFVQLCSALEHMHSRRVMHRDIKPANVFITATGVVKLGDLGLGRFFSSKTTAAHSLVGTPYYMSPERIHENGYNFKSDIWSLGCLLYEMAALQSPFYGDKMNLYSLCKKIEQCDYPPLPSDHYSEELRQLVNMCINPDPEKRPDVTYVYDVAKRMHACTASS

[6] = target: Cyclin-dependent kinase 1/cyclin B1 (Homo sapiens) (UniProt P06493+P14635); experiment: Inhibition of human CDK1/cyclinB assessed as residual activity at 1 uM relative to control; format: protein-complex assay
Sequence of Cyclin-dependent kinase 1/cyclin B1 (Homo sapiens) (P06493 whole entry, looked up): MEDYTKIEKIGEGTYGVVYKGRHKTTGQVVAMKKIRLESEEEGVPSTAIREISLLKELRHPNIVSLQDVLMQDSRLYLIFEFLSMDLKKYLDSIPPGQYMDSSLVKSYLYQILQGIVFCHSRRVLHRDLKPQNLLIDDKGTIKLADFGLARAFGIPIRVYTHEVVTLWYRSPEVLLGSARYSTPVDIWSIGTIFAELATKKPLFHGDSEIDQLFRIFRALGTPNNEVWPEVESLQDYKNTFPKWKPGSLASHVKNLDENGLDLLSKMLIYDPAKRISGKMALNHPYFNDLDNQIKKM
Sequence of Cyclin-dependent kinase 1/cyclin B1 (Homo sapiens) (P14635 whole entry, looked up): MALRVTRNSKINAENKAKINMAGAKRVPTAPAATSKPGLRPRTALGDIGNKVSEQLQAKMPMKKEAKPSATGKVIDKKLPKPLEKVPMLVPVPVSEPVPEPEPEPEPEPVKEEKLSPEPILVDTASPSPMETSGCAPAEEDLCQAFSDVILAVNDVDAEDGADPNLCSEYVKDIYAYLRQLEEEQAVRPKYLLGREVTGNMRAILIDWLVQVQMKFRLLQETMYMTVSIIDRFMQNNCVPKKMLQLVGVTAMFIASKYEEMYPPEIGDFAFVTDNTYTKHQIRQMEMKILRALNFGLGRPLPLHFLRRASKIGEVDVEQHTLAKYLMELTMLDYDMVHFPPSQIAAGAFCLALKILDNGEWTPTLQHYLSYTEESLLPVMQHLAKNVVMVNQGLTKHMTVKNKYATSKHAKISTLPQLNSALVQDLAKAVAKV

[7] = target: Inhibitor of nuclear factor kappa-B kinase subunit beta (Homo sapiens) (UniProt O14920); experiment: Inhibition of human IKKbeta assessed as residual activity at 1 uM relative to control
[8] = target: Serine/threonine-protein kinase N2 (Homo sapiens) (UniProt Q16513); experiment: Inhibition of human PRK2 assessed as residual activity at 1 uM relative to control
[9] = target: Homeodomain-interacting protein kinase 2 (Homo sapiens) (UniProt Q9H2X6); experiment: Inhibition of human HIPK2 assessed as residual activity at 1 uM relative to control
[10] = target: Platelet-derived growth factor receptor alpha (Homo sapiens) (UniProt P16234); experiment: Inhibition of PDGFR-alpha (unknown origin) assessed as residual activity at 1 uM relative to control
Sequence of Platelet-derived growth factor receptor alpha (Homo sapiens) (P16234 whole entry): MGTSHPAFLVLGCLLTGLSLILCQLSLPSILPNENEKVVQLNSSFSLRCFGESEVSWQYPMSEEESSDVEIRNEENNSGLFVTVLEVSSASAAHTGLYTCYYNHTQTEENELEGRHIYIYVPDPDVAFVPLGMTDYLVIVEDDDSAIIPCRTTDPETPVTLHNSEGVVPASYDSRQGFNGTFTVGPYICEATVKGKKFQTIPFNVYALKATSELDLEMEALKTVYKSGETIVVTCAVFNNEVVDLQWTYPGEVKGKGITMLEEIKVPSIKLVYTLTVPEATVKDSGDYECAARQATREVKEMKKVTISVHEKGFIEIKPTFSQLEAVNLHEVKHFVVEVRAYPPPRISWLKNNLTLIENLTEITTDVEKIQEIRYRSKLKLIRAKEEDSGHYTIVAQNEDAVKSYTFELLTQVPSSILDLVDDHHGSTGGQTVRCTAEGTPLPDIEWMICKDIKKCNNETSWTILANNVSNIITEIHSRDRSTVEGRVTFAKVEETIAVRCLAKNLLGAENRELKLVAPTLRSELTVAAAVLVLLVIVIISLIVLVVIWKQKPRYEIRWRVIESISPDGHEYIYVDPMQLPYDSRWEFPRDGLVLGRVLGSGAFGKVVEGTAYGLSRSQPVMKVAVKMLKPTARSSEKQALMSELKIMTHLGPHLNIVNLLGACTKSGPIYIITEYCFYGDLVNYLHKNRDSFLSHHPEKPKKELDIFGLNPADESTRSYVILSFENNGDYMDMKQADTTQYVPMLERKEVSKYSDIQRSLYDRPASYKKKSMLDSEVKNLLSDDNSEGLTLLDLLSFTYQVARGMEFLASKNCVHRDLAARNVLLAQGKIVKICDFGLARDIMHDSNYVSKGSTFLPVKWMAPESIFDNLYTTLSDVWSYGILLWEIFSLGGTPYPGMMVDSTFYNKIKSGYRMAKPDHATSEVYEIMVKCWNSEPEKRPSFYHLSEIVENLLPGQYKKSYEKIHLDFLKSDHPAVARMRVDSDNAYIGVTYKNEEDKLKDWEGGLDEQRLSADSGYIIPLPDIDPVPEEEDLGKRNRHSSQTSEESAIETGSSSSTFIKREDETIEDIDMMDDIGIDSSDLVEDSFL

KM12 = experiment: Antiproliferative activity against human KM12 cells after 3 days by sulforhodamine B assay; format: functional; details: KM12, 72 h
Method in brief: (§1)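 Tested in the NCI 60 cell line panel. GI50 is the concentration giving 50% inhibition of cell growth, and values are the mean of two series of tests.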

[11] = target: Serine/threonine-protein kinase B-raf (Homo sapiens) (UniProt P15056); experiment: Inhibition of wild type B-RAF (unknown origin) assessed as residual activity at 1 uM relative to control
Sequence of Serine/threonine-protein kinase B-raf (Homo sapiens) (P15056 whole entry): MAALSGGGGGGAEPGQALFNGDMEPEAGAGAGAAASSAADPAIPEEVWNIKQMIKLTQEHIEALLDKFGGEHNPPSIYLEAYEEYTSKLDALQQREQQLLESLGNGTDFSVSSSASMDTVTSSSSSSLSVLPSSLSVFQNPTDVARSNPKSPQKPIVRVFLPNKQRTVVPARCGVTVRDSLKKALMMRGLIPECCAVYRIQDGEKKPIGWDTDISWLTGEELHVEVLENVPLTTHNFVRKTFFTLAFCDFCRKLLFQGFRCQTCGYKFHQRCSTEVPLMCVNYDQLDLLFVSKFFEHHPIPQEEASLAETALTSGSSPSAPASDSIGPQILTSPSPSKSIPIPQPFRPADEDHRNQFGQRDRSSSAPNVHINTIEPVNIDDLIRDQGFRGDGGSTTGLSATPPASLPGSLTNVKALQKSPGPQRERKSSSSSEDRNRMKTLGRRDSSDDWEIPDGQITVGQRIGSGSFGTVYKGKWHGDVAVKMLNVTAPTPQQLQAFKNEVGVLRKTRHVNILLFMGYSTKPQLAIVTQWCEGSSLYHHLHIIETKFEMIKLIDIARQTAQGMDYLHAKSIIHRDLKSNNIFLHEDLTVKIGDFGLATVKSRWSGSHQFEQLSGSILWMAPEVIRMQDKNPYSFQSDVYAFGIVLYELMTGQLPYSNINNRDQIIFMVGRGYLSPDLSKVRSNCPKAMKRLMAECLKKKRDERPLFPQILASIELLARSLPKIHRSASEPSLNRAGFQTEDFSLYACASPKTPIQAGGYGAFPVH

[12] = target: Serine/threonine-protein kinase PLK1 (Homo sapiens) (UniProt P53350); experiment: Inhibition of human Plk1 assessed as residual activity at 1 uM relative to control
[13] = target: Ribosomal protein S6 kinase beta-1 (Homo sapiens) (UniProt P23443); experiment: Inhibition of human p70S6K assessed as residual activity at 1 uM relative to control
[14] = target: Tyrosine-protein kinase FRK (Homo sapiens) (UniProt P42685); experiment: Inhibition of human PTK5 assessed as residual activity at 1 uM relative to control
[15] = target: Ephrin type-B receptor 4 (Homo sapiens) (UniProt P54760); experiment: Inhibition of human EphB4 assessed as residual activity at 1 uM relative to control
Homo sapiens = species: Homo sapiens; experiment: Inhibition of S6K (unknown origin) assessed as residual activity at 10 uM relative to control
[16] = target: RAC-beta serine/threonine-protein kinase (Homo sapiens) (UniProt P31751); experiment: Inhibition of human PKBbeta assessed as residual activity at 1 uM relative to control
[17] = target: Ribosomal protein S6 kinase alpha-1 (Homo sapiens) (UniProt Q15418); experiment: Inhibition of human Rsk1 assessed as residual activity at 1 uM relative to control
Sequence of Ribosomal protein S6 kinase alpha-1 (Homo sapiens) (Q15418 whole entry): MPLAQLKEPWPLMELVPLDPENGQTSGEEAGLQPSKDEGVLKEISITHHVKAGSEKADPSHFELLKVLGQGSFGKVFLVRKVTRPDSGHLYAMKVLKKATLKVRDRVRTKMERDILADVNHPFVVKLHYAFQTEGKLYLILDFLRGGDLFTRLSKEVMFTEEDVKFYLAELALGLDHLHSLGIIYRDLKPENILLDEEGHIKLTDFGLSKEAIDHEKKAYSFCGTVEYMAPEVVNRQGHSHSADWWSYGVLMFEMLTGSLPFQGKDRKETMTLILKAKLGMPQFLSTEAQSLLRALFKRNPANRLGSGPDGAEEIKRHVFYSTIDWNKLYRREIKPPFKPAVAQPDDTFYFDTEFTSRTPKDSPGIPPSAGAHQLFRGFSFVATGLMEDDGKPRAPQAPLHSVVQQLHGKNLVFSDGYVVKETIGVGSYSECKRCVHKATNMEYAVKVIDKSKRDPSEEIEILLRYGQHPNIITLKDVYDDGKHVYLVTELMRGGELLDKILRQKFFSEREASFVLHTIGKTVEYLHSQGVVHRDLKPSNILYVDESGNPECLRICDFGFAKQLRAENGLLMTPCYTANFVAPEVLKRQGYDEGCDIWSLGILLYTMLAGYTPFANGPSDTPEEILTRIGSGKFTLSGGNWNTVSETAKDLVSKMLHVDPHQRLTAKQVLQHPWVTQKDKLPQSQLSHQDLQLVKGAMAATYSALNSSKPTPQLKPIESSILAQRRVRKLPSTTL

[18] = target: Tyrosine-protein kinase Fes/Fps (Homo sapiens) (UniProt P07332); experiment: Inhibition of human Fes assessed as residual activity at 1 uM relative to control
[19] = target: Epidermal growth factor receptor (Homo sapiens) (UniProt P00533); experiment: Inhibition of human EGFR assessed as residual activity at 1 uM relative to control
[20] = target: Ephrin type-A receptor 5 (Homo sapiens) (UniProt P54756); experiment: Inhibition of human EphA5 assessed as residual activity at 1 uM relative to control
[21] = target: Macrophage-stimulating protein receptor (Homo sapiens) (UniProt Q04912); experiment: Inhibition of human Ron assessed as residual activity at 1 uM relative to control
Sequence of Macrophage-stimulating protein receptor (Homo sapiens) (Q04912 25-304 limits assumed): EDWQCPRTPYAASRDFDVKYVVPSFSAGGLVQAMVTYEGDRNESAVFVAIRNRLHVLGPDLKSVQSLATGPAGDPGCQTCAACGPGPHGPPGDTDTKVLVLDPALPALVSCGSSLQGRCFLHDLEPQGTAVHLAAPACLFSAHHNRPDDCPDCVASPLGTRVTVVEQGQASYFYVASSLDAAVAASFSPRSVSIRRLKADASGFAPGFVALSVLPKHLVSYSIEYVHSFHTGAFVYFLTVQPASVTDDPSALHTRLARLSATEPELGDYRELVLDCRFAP
Sequence of Macrophage-stimulating protein receptor (Homo sapiens) (Q04912 310-1400 limits assumed): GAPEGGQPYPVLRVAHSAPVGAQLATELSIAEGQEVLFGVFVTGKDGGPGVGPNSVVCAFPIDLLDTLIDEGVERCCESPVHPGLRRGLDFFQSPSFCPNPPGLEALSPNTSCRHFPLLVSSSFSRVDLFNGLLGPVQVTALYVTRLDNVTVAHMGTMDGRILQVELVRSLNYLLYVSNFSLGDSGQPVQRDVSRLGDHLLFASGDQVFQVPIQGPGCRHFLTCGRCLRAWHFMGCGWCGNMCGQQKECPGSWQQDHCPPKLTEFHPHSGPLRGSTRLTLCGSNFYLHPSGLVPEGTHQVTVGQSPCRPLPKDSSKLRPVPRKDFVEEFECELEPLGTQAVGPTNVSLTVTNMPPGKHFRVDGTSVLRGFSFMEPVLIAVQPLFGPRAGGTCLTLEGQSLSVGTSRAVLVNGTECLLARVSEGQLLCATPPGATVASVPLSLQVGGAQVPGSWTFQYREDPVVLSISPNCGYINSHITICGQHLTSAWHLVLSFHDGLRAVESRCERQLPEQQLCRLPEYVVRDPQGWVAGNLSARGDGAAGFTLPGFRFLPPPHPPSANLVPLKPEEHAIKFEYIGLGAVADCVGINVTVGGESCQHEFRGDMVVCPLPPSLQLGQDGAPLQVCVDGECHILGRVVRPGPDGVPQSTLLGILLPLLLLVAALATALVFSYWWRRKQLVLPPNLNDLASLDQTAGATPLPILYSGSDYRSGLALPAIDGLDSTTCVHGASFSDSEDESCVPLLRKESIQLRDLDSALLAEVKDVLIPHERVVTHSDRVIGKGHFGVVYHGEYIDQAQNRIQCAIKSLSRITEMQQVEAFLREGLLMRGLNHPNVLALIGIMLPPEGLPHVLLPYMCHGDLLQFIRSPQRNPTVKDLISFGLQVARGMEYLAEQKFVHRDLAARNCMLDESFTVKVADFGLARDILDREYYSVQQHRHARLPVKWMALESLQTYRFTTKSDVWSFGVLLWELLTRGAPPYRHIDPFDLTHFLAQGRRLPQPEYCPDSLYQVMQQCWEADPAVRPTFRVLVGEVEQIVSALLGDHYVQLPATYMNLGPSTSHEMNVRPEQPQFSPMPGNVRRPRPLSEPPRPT

[22] = target: Fibroblast growth factor receptor 3 (Homo sapiens) (UniProt P22607); experiment: Inhibition of human FGFR3 assessed as residual activity at 1 uM relative to control
[23] = target: Tyrosine-protein kinase ZAP-70 (Homo sapiens) (UniProt P43403); experiment: Inhibition of human ZAP-70 assessed as residual activity at 1 uM relative to control
[24] = target: Proto-oncogene tyrosine-protein kinase receptor Ret (Homo sapiens) (UniProt P07949); experiment: Inhibition of human Ret assessed as residual activity at 1 uM relative to control
[25] = target: Tyrosine-protein kinase Fer (Homo sapiens) (UniProt P16591); experiment: Inhibition of human Fer assessed as residual activity at 1 uM relative to control
SK-MEL-5 = experiment: Antiproliferative activity against human SK-MEL-5 cells after 3 days by sulforhodamine B assay; format: functional; details: SK-MEL-5, 72 h; method in brief: as §1
MCF7 [26] = experiment: Cell cycle arrest in human MCF7 cells assessed as accumulation at G2/M phase at 0.5 uM after 24 hrs using propidium iodide staining by FACS analysis (reference value: 22.13%); format: functional
[27] = target: Serine/threonine-protein kinase WNK2 (Homo sapiens) (UniProt Q9Y3S1); experiment: Inhibition of human WNK2 assessed as residual activity at 1 uM relative to control
[28] = target: CDK7/Cyclin H/MNAT1 (Homo sapiens) (UniProt P51946+P50613+P51948); experiment: Inhibition of human CDK7/cyclinH/MAT1 assessed as residual activity at 1 uM relative to control; format: protein-complex assay
[29] = target: Receptor-type tyrosine-protein kinase FLT3 (Homo sapiens) (UniProt P36888); experiment: Inhibition of human Flt3 assessed as residual activity at 1 uM relative to control
[30] = target: Serine/threonine-protein kinase D1 (Homo sapiens) (UniProt Q15139); experiment: Inhibition of human PKCmu assessed as residual activity at 1 uM relative to control
[31] = target: Insulin receptor (Homo sapiens) (UniProt P06213); experiment: Inhibition of human IR assessed as residual activity at 1 uM relative to control
[32] = target: Mitogen-activated protein kinase kinase kinase 9 (Homo sapiens) (UniProt P80192); experiment: Inhibition of human MLK1 assessed as residual activity at 1 uM relative to control
[33] = Antiproliferative activity against human UO31 cells after 3 days by sulforhodamine B assay; format: functional; details: UO-31, 72 h
[34] = target: RAF proto-oncogene serine/threonine-protein kinase (Homo sapiens) (UniProt P04049); experiment: Inhibition of RAF1 (unknown origin) assessed as residual activity at 10 uM relative to control

Activity [1]: 122% | Activity [3]: 100% | Activity [5]: 57% | Activity [6]: 101% | Activity [7]: 110% | Activity [8]: 95% | Activity [9]: 115% | Activity [10]: 94% | Activity [11]: 80% | Activity [12]: 101% | Activity [13]: 133% | Activity [14]: 92% | Activity [15]: 116% | Activity (Homo sapiens): 99% | Activity [16]: 87% | Activity [17]: 114% | Activity [18]: 107% | Activity [19]: 120% | Activity [20]: 125% | Activity [21]: 101% | Activity [22]: 126% | Activity [23]: 78% | Activity [24]: 107% | Activity [25]: 102% | GI50 (SK-MEL-5): 160 nM | Activity [27]: 102% | Activity [28]: 76% | Activity [29]: 69% | Activity [30]: 93% | Activity [31]: 98% | Activity [32]: 61% | Activity [34]: 86%
SMILES: O=C1Nc2ncccc2/C1=C1/Nc2ncccc2C1=O
Activity (MCF7 [2]): 58.28% | Activity (MCF7 [4]): 59.53% | GI50 (KM12): 387 nM | Activity (MCF7 [26]): 21.21% | GI50 [33]: 1070 nM
